Test results from ChEMBL document CHEMBL5705898 (Proc Natl Acad Sci U S A, 2014).

Tests used:
Homo sapiens [1] = species on record: Homo sapiens; assay: Inhibition of SKCa channel (unknown origin) at 10 uM relative to control
[2] = target: T1, Kappa-type opioid receptor (Homo sapiens, UniProt P41145); assay: Inhibition of human kappa opioid receptor
[3] = target: Sodium-dependent noradrenaline transporter (Homo sapiens) (UniProt P23975); assay: Inhibition of human norepinephrine transporter at 10 uM relative to control
[4] = Stability of compound in cell media by MS-LC analysis; assay type: physicochemical
[5] = target: cGMP-inhibited 3',5'-cyclic phosphodiesterase 3B (Homo sapiens) (UniProt Q13370); assay: Inhibition of human PDE3B at 10 uM relative to control
[6] = target: Histamine H4 receptor (Homo sapiens) (UniProt Q9H3N8); assay: Inhibition of human H4 receptor at 10 uM relative to control
[7] = target: Insulin receptor (Homo sapiens) (UniProt P06213); assay: Inhibition of human IRK (InsR) at 10 uM relative to control
Homo sapiens [8] = species on record: Homo sapiens; assay: Inhibition of human CDK2/CycA at 10 uM relative to control
Homo sapiens [9] = species on record: Homo sapiens; assay: Inhibition of GABA-gated Cl- channel (unknown origin) at 10 uM relative to control
Homo sapiens [10] = species on record: Homo sapiens; assay: Inhibition of Ca2+ channel L, dihydropyridine site (unknown origin) at 10 uM relative to control
[11] = target: Alpha-2B adrenergic receptor (Homo sapiens, UniProt P18089); assay: Inhibition of human alpha 2B receptor
[12] = target: Adenosine receptor A3 (Homo sapiens) (UniProt P0DMS8); assay: Inhibition of human A3 receptor at 10 uM relative to control
Homo sapiens [13] = species on record: Homo sapiens; assay: Inhibition of Na+/K+ ATPase (unknown origin) at 10 uM relative to control
[14] = target: Prostaglandin G/H synthase 1 (Homo sapiens) (UniProt P23219); assay: Inhibition of human COX1 at 10 uM relative to control
[15] = target: Prostaglandin G/H synthase 2 (Homo sapiens) (UniProt P35354); assay: Inhibition of human COX2 at 10 uM relative to control
[16] = Inhibition of SETD7 V274E mutant (unknown origin) using biotinylated H3 (1-25) peptide as substrate incubated for 1 hrs in presence of 3H-SAM by radioactivity based assay; design: species or system Homo sapiens
Method in brief: (§1)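 Scintillation proximity assay on recombinant E. coli-expressed human SETD7(1–366) mutant forms. Read-out was incorporation of the ³H-methyl group from ³H-SAM into histone H3(1–25) peptide, with 2 µM SAM, 2 µM H3(1–25) and 2 nM enzyme. IC50 is given as the mean ± SD of triplicate runs.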

[17] = target: Tyrosine-protein kinase Fyn (Homo sapiens) (UniProt P06241); assay: Inhibition of human Fyn kinase at 10 uM relative to control
[18] = target: Melanocyte-stimulating hormone receptor (Homo sapiens) (UniProt Q01726); assay: Inhibition of MC1 receptor (unknown origin) at 10 uM relative to control
[19] = target: D(3) dopamine receptor (Homo sapiens) (UniProt P35462); assay: Inhibition of human D3 receptor at 10 uM relative to control
[20] = Inhibition of SETD7 H252W mutant (unknown origin) using biotinylated H3 (1-25) peptide as substrate incubated for 1 hrs in presence of 3H-SAM by radioactivity based assay; design: species or system Homo sapiens; method in brief: as §1
[21] = target: 5-hydroxytryptamine receptor 2A (Homo sapiens) (UniProt P28223); assay: Inhibition of human 5-HT2A receptor at 10 uM relative to control
[22] = target: T1, Kappa-type opioid receptor; assay: Inhibition of human kappa opioid receptor at 10 uM relative to control
[23] = target: Melatonin receptor type 1A (Homo sapiens) (UniProt P48039); assay: Inhibition of human MT1 at 10 uM relative to control
[24] = target: 5-hydroxytryptamine receptor 1A (Homo sapiens) (UniProt P08908); assay: Inhibition of human 5-HT1A receptor at 10 uM relative to control
[25] = target: Type-2 angiotensin II receptor (Homo sapiens) (UniProt P50052); assay: Inhibition of human AT2 receptor at 10 uM relative to control
[26] = target: High affinity choline transporter 1 (Homo sapiens) (UniProt Q9GZV3); assay: Inhibition of human choline transporter (CHT1) at 10 uM relative to control
[27] = target: Glucagon receptor (Homo sapiens) (UniProt P47871); assay: Inhibition of human Glucagon receptor at 10 uM relative to control
Homo sapiens [28] = species on record: Homo sapiens; assay: Inhibition of human TNF-alpha at 10 uM relative to control
[29] = target: Glutamate [NMDA] receptor (Homo sapiens) (UniProt Q05586+Q12879+Q13224+O15399+O60391+Q14957+Q8TCU5); assay: Inhibition of NMDA receptor (unknown origin) at 10 uM relative to control; assay type: protein-complex assay
Motilin receptor [30] = target: T2, Motilin receptor (Homo sapiens, UniProt O43193); assay: Inhibition of human motilin receptor at 10 uM relative to control
[31] = target: 72 kDa type IV collagenase (Homo sapiens) (UniProt P08253); assay: Inhibition of human MMP-2 at 10 uM relative to control
Motilin receptor [32] = target: T2, Motilin receptor; assay: Inhibition of human motilin receptor
[33] = target: 5-hydroxytryptamine receptor 7 (Homo sapiens) (UniProt P34969); assay: Inhibition of human 5-HT7 receptor at 10 uM relative to control
[34] = target: Leukotriene B4 receptor 1 (Homo sapiens) (UniProt Q15722); assay: Inhibition of human BLT1 at 10 uM relative to control
Homo sapiens [35] = species on record: Homo sapiens; assay: Inhibition of human UT at 10 uM relative to control
[36] = target: Beta-secretase 1 (Homo sapiens) (UniProt P56817); assay: Inhibition of human BACE-1 at 10 uM relative to control
[37] = target: Somatostatin receptor type 4 (Homo sapiens) (UniProt P31391); assay: Inhibition of human sst4 at 10 uM relative to control
[38] = target: Platelet-activating factor receptor (Homo sapiens) (UniProt P25105); assay: Inhibition of human PAF receptor at 10 uM relative to control
[39] = target: Adenosine receptor A2a (Homo sapiens) (UniProt P29274); assay: Inhibition of human A2A receptor at 10 uM relative to control
Homo sapiens [40] = species on record: Homo sapiens; assay: Inhibition of human sigma receptor at 10 uM relative to control
[41] = target: Catechol O-methyltransferase (Homo sapiens) (UniProt P21964); assay: Inhibition of COMT (unknown origin) at 10 uM relative to control
[42] = target: Melanocortin receptor 4 (Homo sapiens) (UniProt P32245); assay: Inhibition of human MC4 at 10 uM relative to control
[43] = target: Adenosine receptor A1 (Homo sapiens) (UniProt P30542); assay: Inhibition of human A1 receptor at 10 uM relative to control
[44] = target: Beta-2 adrenergic receptor (Homo sapiens) (UniProt P07550); assay: Inhibition of human beta 2 receptor at 10 uM relative to control

T2 sequence (O43193 whole entry): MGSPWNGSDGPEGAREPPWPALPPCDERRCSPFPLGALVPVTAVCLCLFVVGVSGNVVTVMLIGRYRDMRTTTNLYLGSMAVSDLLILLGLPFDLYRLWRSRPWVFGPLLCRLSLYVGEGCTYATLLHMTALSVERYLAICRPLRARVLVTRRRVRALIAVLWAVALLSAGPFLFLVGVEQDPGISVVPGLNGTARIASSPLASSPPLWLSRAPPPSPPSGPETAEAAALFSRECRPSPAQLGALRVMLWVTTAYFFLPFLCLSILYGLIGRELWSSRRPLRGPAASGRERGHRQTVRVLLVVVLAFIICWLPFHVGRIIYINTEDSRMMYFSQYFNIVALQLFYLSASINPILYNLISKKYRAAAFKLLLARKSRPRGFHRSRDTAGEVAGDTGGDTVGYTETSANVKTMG
T1 sequence (P41145 whole entry): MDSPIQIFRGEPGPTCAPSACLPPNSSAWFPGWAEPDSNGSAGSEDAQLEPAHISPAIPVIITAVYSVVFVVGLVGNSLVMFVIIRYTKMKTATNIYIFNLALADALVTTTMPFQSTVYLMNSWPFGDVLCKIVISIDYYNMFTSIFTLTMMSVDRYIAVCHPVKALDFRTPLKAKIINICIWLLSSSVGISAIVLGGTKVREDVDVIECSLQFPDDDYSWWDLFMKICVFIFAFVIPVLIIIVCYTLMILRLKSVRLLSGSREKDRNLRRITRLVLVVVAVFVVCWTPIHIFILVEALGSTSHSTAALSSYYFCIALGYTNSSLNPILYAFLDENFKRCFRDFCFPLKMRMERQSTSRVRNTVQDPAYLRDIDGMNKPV
Sequence of Adenosine receptor A3 (Homo sapiens) (P0DMS8 whole entry): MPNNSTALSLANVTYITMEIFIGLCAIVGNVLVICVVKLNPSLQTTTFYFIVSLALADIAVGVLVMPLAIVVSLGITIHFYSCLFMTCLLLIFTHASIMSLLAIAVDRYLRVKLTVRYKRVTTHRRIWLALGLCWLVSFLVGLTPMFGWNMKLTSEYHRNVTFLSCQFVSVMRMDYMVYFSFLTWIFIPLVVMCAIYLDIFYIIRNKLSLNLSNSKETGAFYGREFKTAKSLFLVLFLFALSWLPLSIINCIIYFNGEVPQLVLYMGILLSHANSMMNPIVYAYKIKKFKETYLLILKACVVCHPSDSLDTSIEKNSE
Sequence of Alpha-2B adrenergic receptor (P18089 whole entry): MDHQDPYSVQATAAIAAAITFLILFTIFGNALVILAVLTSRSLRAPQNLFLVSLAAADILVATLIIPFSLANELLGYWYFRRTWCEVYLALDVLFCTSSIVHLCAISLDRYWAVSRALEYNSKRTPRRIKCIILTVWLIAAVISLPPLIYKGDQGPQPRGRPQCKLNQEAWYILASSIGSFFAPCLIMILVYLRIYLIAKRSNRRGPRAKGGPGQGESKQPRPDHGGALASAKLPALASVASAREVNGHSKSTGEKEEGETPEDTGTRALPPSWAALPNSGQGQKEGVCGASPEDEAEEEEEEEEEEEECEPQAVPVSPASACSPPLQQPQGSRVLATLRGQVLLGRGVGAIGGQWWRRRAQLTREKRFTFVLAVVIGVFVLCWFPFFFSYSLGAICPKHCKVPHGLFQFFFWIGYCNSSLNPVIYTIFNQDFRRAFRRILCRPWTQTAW
Sequence of Platelet-activating factor receptor (Homo sapiens) (P25105 whole entry): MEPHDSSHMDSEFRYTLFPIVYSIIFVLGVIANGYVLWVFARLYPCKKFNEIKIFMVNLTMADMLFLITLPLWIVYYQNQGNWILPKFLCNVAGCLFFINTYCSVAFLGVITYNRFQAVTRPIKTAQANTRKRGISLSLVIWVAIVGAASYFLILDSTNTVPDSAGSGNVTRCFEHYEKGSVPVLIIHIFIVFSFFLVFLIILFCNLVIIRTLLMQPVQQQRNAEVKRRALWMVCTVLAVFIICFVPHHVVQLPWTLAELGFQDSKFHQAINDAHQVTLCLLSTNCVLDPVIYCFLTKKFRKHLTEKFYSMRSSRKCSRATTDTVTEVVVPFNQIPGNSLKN
Sequence of Prostaglandin G/H synthase 1 (Homo sapiens) (P23219 whole entry): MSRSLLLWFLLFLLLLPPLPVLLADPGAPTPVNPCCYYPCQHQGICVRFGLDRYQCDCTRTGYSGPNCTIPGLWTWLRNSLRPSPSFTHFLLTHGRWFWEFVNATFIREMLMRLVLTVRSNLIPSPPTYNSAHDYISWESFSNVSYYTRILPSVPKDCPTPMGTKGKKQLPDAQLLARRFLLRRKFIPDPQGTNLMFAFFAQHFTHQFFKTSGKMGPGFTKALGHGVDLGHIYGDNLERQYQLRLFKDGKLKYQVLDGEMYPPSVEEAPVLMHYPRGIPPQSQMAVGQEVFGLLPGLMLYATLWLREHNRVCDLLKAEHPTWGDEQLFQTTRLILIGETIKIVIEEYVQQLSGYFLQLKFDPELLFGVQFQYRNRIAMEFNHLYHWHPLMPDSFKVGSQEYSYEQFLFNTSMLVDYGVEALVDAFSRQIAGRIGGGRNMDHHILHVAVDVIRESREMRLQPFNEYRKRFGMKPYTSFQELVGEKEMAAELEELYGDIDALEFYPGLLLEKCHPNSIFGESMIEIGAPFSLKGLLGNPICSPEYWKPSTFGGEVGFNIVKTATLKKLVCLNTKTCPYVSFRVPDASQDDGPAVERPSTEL
Sequence of Somatostatin receptor type 4 (Homo sapiens) (P31391 whole entry): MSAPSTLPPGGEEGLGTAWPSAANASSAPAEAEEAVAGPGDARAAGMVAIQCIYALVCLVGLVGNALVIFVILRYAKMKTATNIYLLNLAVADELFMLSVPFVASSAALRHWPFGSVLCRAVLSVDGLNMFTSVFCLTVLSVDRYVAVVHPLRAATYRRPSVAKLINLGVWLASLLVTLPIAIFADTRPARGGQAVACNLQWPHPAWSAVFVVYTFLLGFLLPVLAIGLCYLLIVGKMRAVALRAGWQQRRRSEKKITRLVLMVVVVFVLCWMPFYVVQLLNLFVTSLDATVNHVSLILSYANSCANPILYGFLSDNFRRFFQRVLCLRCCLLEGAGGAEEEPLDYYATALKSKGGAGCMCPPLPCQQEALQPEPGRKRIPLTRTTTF
Sequence of Beta-secretase 1 (Homo sapiens) (P56817 whole entry): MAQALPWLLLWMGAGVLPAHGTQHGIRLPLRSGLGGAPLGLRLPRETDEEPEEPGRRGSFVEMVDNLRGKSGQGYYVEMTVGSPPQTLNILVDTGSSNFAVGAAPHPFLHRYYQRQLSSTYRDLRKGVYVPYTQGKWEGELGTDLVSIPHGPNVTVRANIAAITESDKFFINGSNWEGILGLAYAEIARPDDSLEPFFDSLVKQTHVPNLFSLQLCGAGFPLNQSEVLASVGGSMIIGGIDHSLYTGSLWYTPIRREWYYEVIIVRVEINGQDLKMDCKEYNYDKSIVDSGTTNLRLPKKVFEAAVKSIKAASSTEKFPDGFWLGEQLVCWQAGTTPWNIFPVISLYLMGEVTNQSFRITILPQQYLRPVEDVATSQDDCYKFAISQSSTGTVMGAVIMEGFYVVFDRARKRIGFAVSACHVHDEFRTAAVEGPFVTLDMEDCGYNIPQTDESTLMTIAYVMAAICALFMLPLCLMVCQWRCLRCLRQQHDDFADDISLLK
Sequence of 5-hydroxytryptamine receptor 1A (Homo sapiens) (P08908 whole entry): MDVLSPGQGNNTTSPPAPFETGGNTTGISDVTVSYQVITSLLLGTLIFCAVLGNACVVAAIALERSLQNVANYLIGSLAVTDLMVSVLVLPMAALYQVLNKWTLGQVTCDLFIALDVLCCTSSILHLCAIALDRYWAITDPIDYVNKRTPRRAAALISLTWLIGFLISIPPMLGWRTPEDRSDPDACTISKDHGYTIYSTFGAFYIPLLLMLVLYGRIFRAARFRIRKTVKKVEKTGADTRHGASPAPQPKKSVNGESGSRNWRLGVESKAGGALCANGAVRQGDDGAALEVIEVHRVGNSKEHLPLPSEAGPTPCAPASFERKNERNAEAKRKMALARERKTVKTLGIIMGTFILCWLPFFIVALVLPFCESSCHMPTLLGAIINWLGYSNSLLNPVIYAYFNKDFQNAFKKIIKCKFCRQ
Sequence of Sodium-dependent noradrenaline transporter (Homo sapiens) (P23975 whole entry): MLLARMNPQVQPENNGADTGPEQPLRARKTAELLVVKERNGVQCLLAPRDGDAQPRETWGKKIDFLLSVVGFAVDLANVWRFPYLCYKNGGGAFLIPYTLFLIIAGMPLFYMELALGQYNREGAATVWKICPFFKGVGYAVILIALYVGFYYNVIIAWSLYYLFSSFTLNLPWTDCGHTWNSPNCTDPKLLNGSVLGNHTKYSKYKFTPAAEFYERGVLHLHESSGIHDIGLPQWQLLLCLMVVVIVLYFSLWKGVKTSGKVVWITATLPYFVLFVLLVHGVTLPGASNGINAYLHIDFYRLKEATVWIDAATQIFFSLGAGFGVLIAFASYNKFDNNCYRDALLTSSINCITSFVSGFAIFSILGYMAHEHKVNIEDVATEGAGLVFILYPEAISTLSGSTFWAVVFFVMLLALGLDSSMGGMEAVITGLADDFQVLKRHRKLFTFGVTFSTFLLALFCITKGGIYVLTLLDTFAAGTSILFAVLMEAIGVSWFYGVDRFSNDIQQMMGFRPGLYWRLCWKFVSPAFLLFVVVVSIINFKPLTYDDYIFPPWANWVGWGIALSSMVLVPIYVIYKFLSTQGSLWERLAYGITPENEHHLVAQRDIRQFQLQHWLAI
Sequence of Type-2 angiotensin II receptor (Homo sapiens) (P50052 whole entry): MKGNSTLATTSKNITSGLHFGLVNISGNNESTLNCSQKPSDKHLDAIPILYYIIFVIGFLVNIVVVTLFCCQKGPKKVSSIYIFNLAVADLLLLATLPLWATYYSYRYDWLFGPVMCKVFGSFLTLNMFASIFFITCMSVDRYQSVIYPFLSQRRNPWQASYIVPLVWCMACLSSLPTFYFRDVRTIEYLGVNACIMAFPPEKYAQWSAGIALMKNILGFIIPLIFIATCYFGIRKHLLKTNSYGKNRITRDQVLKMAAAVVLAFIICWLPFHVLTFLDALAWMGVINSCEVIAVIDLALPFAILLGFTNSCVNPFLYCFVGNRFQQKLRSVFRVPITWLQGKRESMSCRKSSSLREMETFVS

Structure (SMILES): O=C([C@@H](Cc1cccc(C(F)(F)F)c1)NS(=O)(=O)c1cc(F)c2c(c1)CCNC2)N1CCCC1
- inhibition (Homo sapiens [1]): 5%
- IC50 [2]: 3.8 µM
- inhibition [3]: 10%
- Stability [4]: Stable
- inhibition [5]: -5%
- inhibition [6]: -2%
- inhibition [7]: 0%
- inhibition (Homo sapiens [8]): -1%
- inhibition (Homo sapiens [9]): 28%
- inhibition (Homo sapiens [10]): -10%
- IC50 [11]: 1.3 µM
- inhibition [12]: 12%
- inhibition (Homo sapiens [13]): 5%
- inhibition [14]: 4%
- inhibition [15]: -8%
- IC50 [16]: 10.8 µM
- inhibition [17]: 1%
- inhibition [18]: 16%
- inhibition [19]: 43%
- IC50 [20]: 2.63 µM
- inhibition [21]: 3%
- inhibition [22]: 55%
- inhibition [23]: 7%
- inhibition [24]: 0%
- inhibition [25]: 12%
- inhibition [26]: 9%
- inhibition [27]: 1%
- inhibition (Homo sapiens [28]): -4%
- inhibition [29]: -8%
- inhibition (Motilin receptor [30]): 55%
- inhibition [31]: 15%
- IC50 (Motilin receptor [32]): 7.2 µM
- inhibition [33]: 41%
- inhibition [34]: -8%
- inhibition (Homo sapiens [35]): 38%
- inhibition [36]: 3%
- inhibition [37]: 27%
- inhibition [38]: 6%
- inhibition [39]: 18%
- inhibition (Homo sapiens [40]): 49%
- inhibition [41]: -9%
- inhibition [42]: 15%
- inhibition [43]: -10%
- inhibition [44]: -4%
